The results in this text go back to ChEMBL document CHEMBL1124390, “Synthesis and antiviral activity of phosphonoacetic and phosphonoformic acid esters of 5-bromo-2'-deoxyuridine and related pyrimidine nucleosides and acyclonucleosides” (1989).

What all share (type): functional
Assay [1] concerns Human alphaherpesvirus 2. The assay can be described thus: Concentration required to reduce the number of viral plaques […] cell monolayers of herpes simplex virus type 2. Put shortly:
(§1)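 Plaque-reduction assay on Vero monkey kidney cells grown in DMEM + 10% v/v newborn bovine serum. HSV-1 strain HFEM or HSV-2 strain 3345, 50 pfu in duplicate, adsorbed at 4 °C to drained monolayers. Serum-free medium with carboxymethylcellulose plus compound dilution series added; 3 days at 37 °C. Formaldehyde fixation, Giemsa stain; ID50 interpolated from plotted results.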

In assay [2] the test system is Human alphaherpesvirus 1. The assay can be described thus: Concentration required to reduce the number of viral plaques […] cell monolayers of herpes simplex virus type 1. In a few lines:
as §1

In assay [3] the test system is Human alphaherpesvirus 1. The assay can be described thus: Concentration required to protect 50% of mice against a systemic infection of HSV-1. In a few lines:
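Swiss albino mice (9-12 g) given test substance 0.5 mL ip at -24, 0 and +24 h relative to infection (three treatments); controls got 0.5 mL water ip on the same schedule. Infection ip with approx 10x LD50 of HSV-1. Survivors counted on day 21; PD50 derived by Reed-Muench method.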

Regarding `O=C(O)CP(=O)(O)OC[C@H]1OC(n2cc(I)c(=O)[nH]c2=O)[C@@H](O)[C@@H]1O` (stereo partly specified), the ID50 in assay [1] and in assay [2] was above 2000 µM in each case.

Regarding `O=C(O)P(=O)(O)OC[C@H]1O[C@@H](n2cc(Br)c(=O)[nH]c2=O)C[C@@H]1O`, the ID50 is 0.44 µM in assay [1] and 4.6 µM in assay [2].

As for `Nc1nc(=O)n([C@H]2C[C@H](O)[C@@H](CO)O2)cc1Br`, the ID50 was determined as 0.15 µM in assay [1] and 1.5 µM in assay [2].

With `Cc1cn(C2O[C@H](COP(=O)(O)CC(=O)O)[C@@H](O)[C@@H]2O)c(=O)[nH]c1=O` (stereo partly specified), the ID50 in assay [1] and in assay [2] was above 2000 µM in each case.

Regarding `Nc1nc(O)c2ncn(C3O[C@H](COP(=O)(O)CC(=O)O)[C@@H](O)[C@H]3O)c2n1` (stereo partly specified), the ID50 in assay [1] and in assay [2] was above 2000 µM in each case. Besides, in assay [3], the PD50 amounted to 0.36 mM/kg.

As to `O=C(O)CP(=O)(O)OC[C@H]1OC(n2ccc(=O)[nH]c2=O)[C@H](O)[C@@H]1O` (stereo partly specified), the ID50 in assay [2] was determined as 300 µM. For the same molecule, in assay [3], the PD50 was determined as 0.31 mM/kg.

Take `O=C(O)CP(=O)(O)OC[C@H]1O[C@@H](n2cc(/C=C/Br)c(=O)[nH]c2=O)C[C@@H]1O`: the ID50 in assay [1] came to 1000 µM; in assay [2] it was 2.7 µM.

For the molecule `Nc1ncnc2c1ncn2[C@H]1C[C@H](O)[C@@H](COP(=O)(O)CC(=O)O)O1`, the ID50 in assay [1] and in assay [2] was above 2000 µM each time. In addition, in assay [3], the PD50 stood at 1.05 mM/kg.

On to `O=c1[nH]c(=O)n([C@H]2C[C@H](O)[C@@H](CO)O2)cc1I` [IDOXURIDINE], for which the ID50 turned out to be 2.3 µM in assay [1] and 2 µM in assay [2].

In the case of `O=C(O)CP(=O)(O)OC[C@H]1O[C@@H](n2cc(I)c(=O)[nH]c2=O)C[C@@H]1O`, the ID50 amounted to 10 µM in assay [1] and 40 µM in assay [2]. Further, the PD50 in assay [3] was 0.21 mM/kg.

For `Cc1cn([C@@H]2O[C@H](CO)[C@@H](O)[C@@H]2O)c(=O)[nH]c1=O`, the figures for the ID50 in assay [1] and in assay [2] were 19 µM and 10 µM, respectively.

On to `O=C(O)P(=O)(O)O` [FOSCARNET], for which the ID50 in assay [1] came out at 120 µM; in assay [2], 130 µM.

As for `O=C(CP(=O)(O)O)OC[C@H]1O[C@@H](n2cc(Br)c(=O)[nH]c2=O)C[C@@H]1O`, the ID50 in assay [1] stood at 7.4 µM; in assay [2], 12 µM.

In the case of `C#Cc1cn([C@H]2C[C@H](O)[C@@H](CO)O2)c(=O)[nH]c1=O`, the ID50 in assay [1] and in assay [2] was 11 µM in each case.

As for `O=C(O)CP(=O)(O)OC[C@H]1OC(n2cc(Br)c(=O)[nH]c2=O)[C@@H](O)[C@@H]1O` (stereo partly specified), the ID50 in assay [1] and in assay [2] was above 2000 µM each time.

`Nc1ccn(C2O[C@H](COP(=O)(O)CC(=O)O)[C@@H](O)[C@H]2O)c(=O)n1` (stereo partly specified): the ID50 in assay [1] was 1200 µM; in assay [2], 1600 µM.

`O=c1[nH]c(=O)n([C@@H]2O[C@H](CO)[C@@H](O)[C@@H]2O)cc1Br`: the ID50 turned out to be 5.9 µM in assay [1] and 5 µM in assay [2].

For `CCc1cn([C@H]2C[C@H](O)[C@@H](CO)O2)c(=O)[nH]c1=O` [EDOXUDINE], the ID50 in assay [1] was determined as 23 µM; in assay [2] it was 40 µM.

Take `Nc1ncnc2c1ncn2[C@@H]1O[C@H](CO)[C@@H](O)[C@@H]1O` [VIDARABINE]: the ID50 is 75 µM in assay [1] and 11 µM in assay [2].

Take `Cc1cn([C@H]2C[C@H](O)[C@@H](COP(=O)(O)CC(=O)O)O2)c(=O)[nH]c1=O`: the ID50 turned out to be 160 µM in assay [1] and 400 µM in assay [2]. This molecule also showed a PD50 in assay [3] of 0.45 mM/kg.

For `Nc1nc(O)c2ncn(COCCOP(=O)(O)CC(=O)O)c2n1`, the ID50 in assay [1] worked out at 1500 µM; in assay [2], 1800 µM.

Take `C=Cc1cn(C2O[C@H](COP(=O)(O)CC(=O)O)[C@@H](O)[C@@H]2O)c(=O)[nH]c1=O` (stereo partly specified): the ID50 in assay [1] and in assay [2] was above 2000 µM throughout.

Consider `CCc1cn([C@H]2C[C@H](O)[C@@H](COP(=O)(O)CC(=O)O)O2)c(=O)[nH]c1=O`, for which the ID50 in assay [1] was determined as 700 µM; in assay [2], 300 µM.

In the case of `Nc1nc(=O)n([C@H]2C[C@H](O)[C@@H](COP(=O)(O)CC(=O)O)O2)cc1Br`, the ID50 is 15 µM in assay [1] and 72 µM in assay [2].

Take `C=Cc1cn([C@H]2C[C@H](O)[C@@H](COP(=O)(O)CC(=O)O)O2)c(=O)[nH]c1=O`: the results for the ID50 in assay [1] and in assay [2] were 50 µM and 14 µM, respectively.

As to `Nc1nc2c(ncn2COCCO)c(=O)[nH]1` [ACYCLOVIR], the ID50 in assay [1] came to 2.2 µM; in assay [2], 1.3 µM.

As for `C#Cc1cn([C@H]2C[C@H](O)[C@@H](COP(=O)(O)CC(=O)O)O2)c(=O)[nH]c1=O`, the ID50 in assay [1] and in assay [2] was above 200 µM in each case.

On to `O=c1[nH]c(=O)n(C2O[C@H](CO)[C@@H](O)[C@@H]2O)cc1I` (stereo partly specified), for which the values for the ID50 in assay [1] and in assay [2] were 60 µM and 13 µM, respectively.

Turning to `Nc1ncnc2c1ncn2[C@@H]1O[C@H](COP(=O)(O)CC(=O)O)[C@@H](O)[C@@H]1O`, the ID50 in assay [1] and in assay [2] was above 2000 µM throughout. The PD50 in assay [3] is 0.53 mM/kg.

In the case of `O=c1[nH]c(=O)n([C@H]2C[C@H](O)[C@@H](CO)O2)cc1Br` [BROXURIDINE], the ID50 was 0.7 µM in assay [1] and 2 µM in assay [2].

Turning to `O=C(O)CP(=O)(O)OC[C@H]1O[C@@H](n2cc(Br)c(=O)[nH]c2=O)C[C@@H]1O`, the ID50 in assay [1] amounted to 1.2 µM; in assay [2] it was 16 µM. For the same molecule, the PD50 in assay [3] amounted to 0.2 mM/kg.

`O=C(O)CP(=O)(O)O` [FOSFONET]: the ID50 in assay [1] worked out at 240 µM; in assay [2], 230 µM. This molecule also came in with a PD50 in assay [3] of 0.67 mM/kg.

Consider `C=Cc1cn([C@H]2C[C@H](O)[C@@H](CO)O2)c(=O)[nH]c1=O`, for which the ID50 was 2 µM in assay [1] and 0.8 µM in assay [2].

Turning to `O=c1[nH]c(=O)n([C@H]2C[C@H](O)[C@@H](CO)O2)cc1/C=C/Br` [BRIVUDINE], the ID50 in assay [1] is 4.2 µM; in assay [2] it was 0.6 µM.

As to `CC(=O)c1cn(C2O[C@H](COP(=O)(O)CC(=O)O)[C@@H](O)[C@@H]2O)c(=O)[nH]c1=O` (stereo partly specified), the ID50 in assay [1] and in assay [2] was above 2000 µM throughout.

For the molecule `Nc1ncc([C@@H]2O[C@H](COP(=O)(O)CC(=O)O)[C@@H](O)[C@H]2O)c(=O)[nH]1`, the ID50 was 770 µM in assay [1] and 780 µM in assay [2].

In assay [2], `Nc1ncnc2c1ncn2[C@@H]1O[C@H](COP(=O)(O)CC(=O)O)[C@@H](O)[C@H]1O` displayed an ID50 of 580 µM. The PD50 in assay [3] stood at 0.4 mM/kg.
